Source: ChEMBL document CHEMBL1144503, “Structure determination of inonotsuoxides A and B and in vivo anti-tumor promoting activity of inotodiol from the sclerotia of Inonotus obliquus” (Bioorg Med Chem, 2007)

Assays:
Mus musculus [1] = organism: Mus musculus; test: Suppression of DMBA/TPA-induced papilloma-formation in ICR mouse at 85 nmol within 10 week; format: functional
Mus musculus [2] = organism: Mus musculus; test: Toxicity in ICR mouse with DMBA/TPA-induced papilloma; format: organism-based; conditions: in vivo
Summary of the method: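 Specific pathogen-free female ICR mice, 6 weeks old, in three groups of 15. Shaved backs were initiated topically with DMBA (390 nmol) in 0.1 ml acetone. From one week later, TPA (1.7 nmol) in 0.1 ml acetone was applied to the skin twice weekly. Treated groups also received 85 nmol of test agent with TPA. Mice were followed to week 20.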

Raji = test: Cell viability in Raji cells at 1000 mol ratio/TPA relative to control; format: functional, Homo sapiens
Summary of the method: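 Raji cells under the EBV-EA induction conditions (n-butyric acid 4 mmol plus TPA 32 pmol, 48 h, 37 C), with test compound added in DMSO at 1000 mol ratio to TPA. Viability was assayed by Trypan blue staining and reported as a percentage.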

Human gammaherpesvirus 4 [3] = test: Inhibition of TPA-induced EBV-EA activation in Raji cells at 10 mol ratio/TPA relative to control; values are per cent of control
Human gammaherpesvirus 4 [4] = test: Inhibition of TPA-induced EBV-EA activation in Raji cells at 100 mol ratio/TPA relative to control; values are per cent of control
Human gammaherpesvirus 4 [5] = test: Inhibition of TPA-induced EBV-EA activation in Raji cells at 500 mol ratio/TPA relative to control; values are per cent of control
Human gammaherpesvirus 4 [6] = test: Inhibition of TPA-induced EBV-EA activation in Raji cells at 1000 mol ratio/TPA relative to control; values are per cent of control
Mus musculus [7] = organism: Mus musculus; test: Suppression of DMBA/TPA-induced papilloma-formation in ICR mouse within 10 week; format: functional

SMILES: CC1(C)CC[C@]2(C(=O)O)CC[C@]3(C)C(=CC[C@@H]4[C@@]5(C)CC[C@H](O)C(C)(C)[C@@H]5CC[C@]43C)[C@@H]2C1 [OLEANOLIC_ACID]
- Activity (Mus musculus [1]): <30%
- Activity (Mus musculus [2]): Non-toxic

SMILES: CC(=O)O[C@H]1C[C@H]([C@@H](C)[C@H]2CC[C@@]3(C)C4=C(CC[C@]23C)[C@@]2(C)CC[C@H](OC(C)=O)C(C)(C)[C@@H]2CC4)OC1(C)C
- Activity (Raji): 70%

SMILES: CC(C)=CCC[C@@H](C(=O)O)[C@H]1CC[C@@]2(C)C3=C(CC[C@]12C)[C@@]1(C)CC[C@H](O)C(C)(C)[C@@H]1CC3 [TRAMETENOLIC ACID]
- Activity (Raji): 70%
- level, % of control (Human gammaherpesvirus 4 [3]): 98.6%
- level, % of control (Human gammaherpesvirus 4 [4]): 75.4%
- level, % of control (Human gammaherpesvirus 4 [5]): 45%
- level, % of control (Human gammaherpesvirus 4 [6]): 9.2%

SMILES: CC(C)=CCC[C@@H](C)[C@H]1CC[C@@]2(C)C3=C(CC[C@]12C)[C@@]1(C)CC[C@H](O)C(C)(C)[C@@H]1CC3 [LANOSTEROL]
- Activity (Raji): 70%
- level, % of control (Human gammaherpesvirus 4 [3]): 96.3%
- level, % of control (Human gammaherpesvirus 4 [4]): 74.3%
- level, % of control (Human gammaherpesvirus 4 [5]): 44.7%
- level, % of control (Human gammaherpesvirus 4 [6]): 4.9%

SMILES: C[C@@H]([C@H]1CC[C@@]2(C)C3=C(CC[C@]12C)[C@@]1(C)CC[C@H](O)C(C)(C)[C@@H]1CC3)[C@H]1C[C@H](O)C(C)(C)O1 [INONOTSUOXIDE A]
- Activity (Raji): 70%
- level, % of control (Human gammaherpesvirus 4 [3]): 94.3%
- level, % of control (Human gammaherpesvirus 4 [4]): 71.3%
- level, % of control (Human gammaherpesvirus 4 [5]): 42%
- level, % of control (Human gammaherpesvirus 4 [6]): 6.3%

SMILES: CC(C)=CC[C@@H](O)[C@@H](C)[C@H]1CC[C@@]2(C)C3=C(CC[C@]12C)[C@@]1(C)CC[C@H](O)C(C)(C)[C@@H]1CC3 [INOTODIOL]
- Activity (Mus musculus [7]): <30%
- Activity (Raji): 70%
- Activity (Mus musculus [2]): Non-toxic
- level, % of control (Human gammaherpesvirus 4 [3]): 93.1%
- level, % of control (Human gammaherpesvirus 4 [4]): 66.1%
- level, % of control (Human gammaherpesvirus 4 [5]): 37.6%
- level, % of control (Human gammaherpesvirus 4 [6]): 2.4%

SMILES: CC(=O)O[C@H]1CC[C@]2(C)C3=C(CC[C@H]2C1(C)C)[C@]1(C)CC[C@H]([C@@H](CCC=C(C)C)C(=O)O)[C@@]1(C)CC3 [ACETYL TRAMETENOLIC ACID]
- Activity (Raji): 70%
- level, % of control (Human gammaherpesvirus 4 [3]): 100%
- level, % of control (Human gammaherpesvirus 4 [4]): 79%
- level, % of control (Human gammaherpesvirus 4 [5]): 47.8%
- level, % of control (Human gammaherpesvirus 4 [6]): 12.7%
